Reference: ChEMBL document CHEMBL3745688, “Discovery of novel hybrids of diaryl-1,2,4-triazoles and caffeic acid as dual inhibitors of cyclooxygenase-2 and 5-lipoxygenase for cancer therapy” (Eur J Med Chem, 2016)

Tests used:
A549 [1] = assay: Induction of apoptosis in human A549 cells assessed as viable cells at 1 uM after 72 hrs by annexinV-APC/7-AAD staining based flow cytometry (reference value: 92.08%); assay type: functional; conditions: A549, 72 h, read-out: Activity
A549 [2] = assay: Cell cycle arrest in human A549 cells assessed as accumulation at G2 phase at 1 uM after 72 hrs by propidium iodide staining based flow cytometry (reference value: 3.88%); assay type: functional
[3] = Selectivity index, ratio of IC50 for rat COX2 to IC50 for calf COX1
Procedure, shortened: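 Ratio of COX-2 IC50 to COX-1 IC50. COX-2 was measured in rat peritoneal macrophages: 1.0×10^6/well in RPMI 1640 with 5% FCS, grown 24 h, COX-1 inactivated with 1 mM aspirin, COX-2 induced with LPS 1 µg/mL for 6 h, compound added for 30 min, then arachidonic acid 10 µM for 20 min, PGE2 read by EIA. COX-1 was measured in calf aortic endothelial cells by 6-keto-PGF1α radioimmunoassay.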

[4] = target: T1, Polyunsaturated fatty acid 5-lipoxygenase (Rattus norvegicus, UniProt P12527); assay: Inhibition of 5-LOX in Sprague-Dawley rat leukocytes assessed as A23187 stimulated LTB4 production pretreated for 30 mins followed by addition of A23187 for 30 mins by EIA; assay type: cell-based
T1 sequence (P12527 whole entry): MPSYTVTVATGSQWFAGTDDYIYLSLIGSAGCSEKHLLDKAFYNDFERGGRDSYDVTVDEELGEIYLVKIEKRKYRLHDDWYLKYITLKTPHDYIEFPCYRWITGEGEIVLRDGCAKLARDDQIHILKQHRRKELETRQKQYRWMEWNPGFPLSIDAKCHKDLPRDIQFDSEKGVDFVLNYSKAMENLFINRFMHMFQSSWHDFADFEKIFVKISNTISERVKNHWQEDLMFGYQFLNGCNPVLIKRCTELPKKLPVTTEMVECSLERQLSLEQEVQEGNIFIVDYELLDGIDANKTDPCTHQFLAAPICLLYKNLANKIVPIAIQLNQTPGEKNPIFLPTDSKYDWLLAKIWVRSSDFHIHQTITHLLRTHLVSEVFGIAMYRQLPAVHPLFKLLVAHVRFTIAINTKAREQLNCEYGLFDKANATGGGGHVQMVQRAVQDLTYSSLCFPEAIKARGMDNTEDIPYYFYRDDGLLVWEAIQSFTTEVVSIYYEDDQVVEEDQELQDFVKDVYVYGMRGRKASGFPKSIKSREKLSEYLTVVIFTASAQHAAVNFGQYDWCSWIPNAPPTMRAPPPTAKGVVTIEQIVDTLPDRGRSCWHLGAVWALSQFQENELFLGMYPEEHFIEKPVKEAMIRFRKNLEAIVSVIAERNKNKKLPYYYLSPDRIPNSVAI
Procedure, shortened: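 Rat peritoneal leukocytes collected from Sprague-Dawley rats primed i.p. with 0.2% glycogen (20 mL/kg). Cells in Hanks solution plated at 1.0×10^6/well and held 10 min at 37 °C. Pretreated 30 min with L-cysteine (10 mM), indomethacin (1 mg/L) and compound or DMSO. A23187 added for 30 min. LTB4 in the clarified supernatant measured by EIA; % inhibition from OD; IC50 by Bliss method.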

[5] = Antiproliferative activity against human PC3 cells after 72 hrs by MTT assay; assay type: functional, cell-based; conditions: PC-3, 72 h
Procedure, shortened: (§1)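 Cells seeded at 5×10^4/well, grown 24 h at 37 °C in 5% CO₂, then exposed to compounds dissolved in DMSO at a range of concentrations for 72 h. MTT (5 mg/mL in PBS) added for 4 h, then OD read at 570 nm. IC50 taken from dose-response curves, mean ± S.D. of three independent experiments.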

A549 [6] = assay: Induction of apoptosis in human A549 cells assessed as late apoptotic cells at 5 uM after 72 hrs by annexinV-APC/7-AAD staining based flow cytometry (reference value: 1.81%); assay type: functional
A549 [7] = assay: Cell cycle arrest in human A549 cells assessed as accumulation at S phase at 1 uM after 72 hrs by propidium iodide staining based flow cytometry (reference value: 42.46%); assay type: functional
A549 [8] = assay: Cell cycle arrest in human A549 cells assessed as accumulation at G1 phase at 1 uM after 72 hrs by propidium iodide staining based flow cytometry (reference value: 53.66%); assay type: functional
A549 [9] = assay: Induction of apoptosis in human A549 cells assessed as necrotic cells at 1 uM after 72 hrs by annexinV-APC/7-AAD staining based flow cytometry (reference value: 0.41%); assay type: functional
A549 [10] = assay: Antiproliferative activity against human A549 cells after 72 hrs by MTT assay; assay type: functional, cell-based; conditions: A549, 72 h; procedure, shortened: as §1
A549 [11] = assay: Cell cycle arrest in human A549 cells assessed as accumulation at G2 phase at 5 uM after 72 hrs by propidium iodide staining based flow cytometry (reference value: 3.88%); assay type: functional

Structure (SMILES): CS(=O)(=O)c1ccc(-c2nc(SCCCOC(=O)/C=C/c3ccc(O)c(O)c3)nn2-c2ccc(F)cc2)cc1
- viability at 1 µM (A549 [1]): 86.2%
- Activity (A549 [2]): 7.24%
- Ratio IC50 [3]: 0.014
- IC50 [4]: 0.71 µM
- IC50 [5]: 10.1 µM
- Activity (A549 [6]): 6.37%
- Activity (A549 [7]): 42.92%
- Activity (A549 [8]): 49.85%
- Activity (A549 [9]): 0.91%
- IC50 (A549 [10]): 9.52 µM
- Activity (A549 [11]): 13.76%
